Data as given in ChEMBL document CHEMBL4017517, “Small Molecule Inhibitors Simultaneously Targeting Cancer Metabolism and Epigenetics: Discovery of Novel Nicotinamide Phosphoribosyltransferase (NAMPT) and Histone Deacetylase (HDAC) Dual Inhibitors” (J Med Chem, 2017).
The source made the active and inactive calls. No cut-off for these calls is given here.

Columns and labels:
HCT-116 [1] = test: Induction of apoptosis in human HCT116 cells assessed as early apoptotic cells at 5 uM after 72 hrs by Annexin V-FITC/propidium iodide staining-based flow cytometric analysis (reference value: 7.82%); type: functional
How it was run: (§1)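 HCT116 cells seeded at 5×10^5 cells/mL in six-well plates, treated at 5 μM for 72 h alongside vehicle. Cells trypsinized, washed twice in cold PBS, and resuspended in 1× binding buffer. Stained with annexin V-FITC 15 min at room temperature, then PI 15 min in dark, then flow cytometry.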

[2] = biological target: Nicotinamide phosphoribosyltransferase (Homo sapiens, UniProt P43490); test: Inhibition of human recombinant NAMPT using NAM as substrate preincubated for 5 mins followed by substrate addition measured after 15 mins by fluorescence assay
HCT-116 [3] = test: cells; type: functional, cell-based; settings: Homo sapiens, HCT-116, 72 h
MDA-MB-231 = test: cells; type: functional, cell-based; settings: Homo sapiens, MDA-MB-231, 72 h
HepG2 = test: cells; type: functional, cell-based; settings: Homo sapiens, HepG2, 72 h
Histone deacetylase 2 = Histone deacetylase 2 (Homo sapiens, UniProt Q92769)
[4] = biological target: Histone deacetylase 3/NCoR1 (Homo sapiens, UniProt O15379); test: Inhibition of human recombinant HDAC3/GST tagged NCOR1 (397 to 503 residues) expressed in insect cells using Ac-Leu-Gly-Lys(Ac)-AMC as substrate preincubated for 5 mins followed by substrate addition measured after 30 mins by fluorescence assay
Histone deacetylase 4 = Histone deacetylase 4 (Homo sapiens, UniProt P56524); test: Inhibition of GST tagged human recombinant HDAC4 (H86 to 31G) expressed in Baculovirus infected Sf9 insect cells using Ac-Leu-Gly-Lys(Tfa)-AMC as substrate preincubated for 5 mins followed by substrate addition measured after 30 mins by fluorescence assay
HCT-116 [5] = test: Induction of apoptosis in human HCT116 cells assessed as late apoptotic cells at 5 uM after 72 hrs by Annexin V-FITC/propidium iodide staining-based flow cytometric analysis (reference value: 3.33%); type: functional; how it was run: as §1
HCT-116 [6] = test: Induction of apoptosis in human HCT116 cells assessed as necrotic cells at 5 uM after 72 hrs by Annexin V-FITC/propidium iodide staining-based flow cytometric analysis (reference value: 1.25%); type: functional; how it was run: as §1
HCT-116 [7] = test: Induction of apoptosis in human HCT116 cells assessed as early apoptotic cells at 5 uM after 72 hrs in presence of autophagy inhibitor wortmannin by Annexin V-FITC/propidium iodide staining-based flow cytometric analysis (reference value: 7.82%); type: functional
HCT-116 [8] = test: Induction of apoptosis in human HCT116 cells assessed as late apoptotic cells at 5 uM after 72 hrs in presence of autophagy inhibitor wortmannin by Annexin V-FITC/propidium iodide staining-based flow cytometric analysis (reference value: 3.33%); type: functional
HCT-116 [9] = test: Induction of apoptosis in human HCT116 cells assessed as necrotic cells at 5 uM after 72 hrs in presence of autophagy inhibitor wortmannin by Annexin V-FITC/propidium iodide staining-based flow cytometric analysis (reference value: 1.25%); type: functional
HCT-116 [10] = test: Induction of autophagy in human HCT116 cells assessed as increase in LC3-2 level at 5 uM after 24 hrs by Western blot analysis; type: functional, cell-based
How it was run: (§2)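 HCT116 cells exposed to 5 μM for 24, 48 and 72 h; DMSO control. Lysed in RIPA on ice, cleared 12000 × g. 30 μg protein per lane on SDS-PAGE, transferred to PVDF, blocked in 5% BSA. Probed overnight at 4 °C for LC3-II and P-62, then secondary antibody 1.5 h. Infrared imaging detection with quantification.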

HCT-116 [11] = test: Induction of autophagy in human HCT116 cells assessed as increase in LC3-2 level at 5 uM after 48 to 72 hrs by Western blot analysis; type: functional, cell-based; how it was run: as §2
HCT-116 [12] = test: Induction of autophagy in human HCT116 cells assessed as decrease in P-62 level at 5 uM after 24 to 72 hrs by Western blot analysis; type: functional, cell-based; how it was run: as §2
HCT-116 [13] = test: Cell cycle arrest in human HCT116 cells assessed as accumulation at G2 phase at 1 uM after 48 hrs by propidium iodide staining based flow cytometry (reference value: 5%); type: functional
HCT-116 [14] = test: Cell cycle arrest in human HCT116 cells assessed as accumulation at G2 phase at 5 uM after 48 hrs by propidium iodide staining based flow cytometry (reference value: 5%); type: functional
Homo sapiens = species: Homo sapiens; test: Inhibition of HDAC in human HCT116 cells assessed as increase in acetylated histone H4 level after 24 hrs by Western blot analysis; type: cell-based
How it was run: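 HCT116 cells treated at 1 and 5 μM for 24 h; DMSO-volume control. PBS-washed, RIPA-lysed on ice 30 min, centrifuged 12000 × g 15 min at 4 °C. 30 μg protein separated by SDS-PAGE, blotted to PVDF, blocked 5% BSA 2 h. Incubated with acetyl-histone H3 or H4 primary antibody overnight at 4 °C, then secondary antibody; infrared imaging.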

HCT-116 [15] = test: animal or person; type: functional, Homo sapiens; settings: Mus musculus, HCT-116, ip, read-out: TGI
[16] = Terminal half life in Sprague-Dawley rat at 2 mg/kg, ip; type: ADME, organism-based; settings: in vivo, read-out: beta t1/2 (converted)
How it was run: (§3)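 Sprague-Dawley rats given a single ip dose of 2 mg/kg. Plasma concentration–time profile used to derive terminal half-life, Cmax, plasma clearance and Vss.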

[17] = Cmax in Sprague-Dawley rat at 2 mg/kg, ip; type: ADME, organism-based; set-up: dose 2 mg/kg, route intraperitoneal; settings: in vivo; how it was run: as §3
Rattus norvegicus = test: Volume of distribution at steady state in Sprague-Dawley rat at 2 mg/kg, ip; type: ADME, organism-based; settings: in vivo; how it was run: as §3
[18] = Plasma clearance in Sprague-Dawley rat at 2 mg/kg, ip; type: ADME, organism-based; how it was run: as §3
Histone deacetylase 1 = Histone deacetylase 1 (Homo sapiens, UniProt Q13547); test: Inhibition of human recombinant HDAC1 (1 to 482 residues) expressed in Baculovirus using Ac-Leu-Gly-Lys(Ac)-AMC as substrate after 3 hrs by fluorescence assay
Histone deacetylase 1, sequence (Q13547 whole entry, the tested form may be a part): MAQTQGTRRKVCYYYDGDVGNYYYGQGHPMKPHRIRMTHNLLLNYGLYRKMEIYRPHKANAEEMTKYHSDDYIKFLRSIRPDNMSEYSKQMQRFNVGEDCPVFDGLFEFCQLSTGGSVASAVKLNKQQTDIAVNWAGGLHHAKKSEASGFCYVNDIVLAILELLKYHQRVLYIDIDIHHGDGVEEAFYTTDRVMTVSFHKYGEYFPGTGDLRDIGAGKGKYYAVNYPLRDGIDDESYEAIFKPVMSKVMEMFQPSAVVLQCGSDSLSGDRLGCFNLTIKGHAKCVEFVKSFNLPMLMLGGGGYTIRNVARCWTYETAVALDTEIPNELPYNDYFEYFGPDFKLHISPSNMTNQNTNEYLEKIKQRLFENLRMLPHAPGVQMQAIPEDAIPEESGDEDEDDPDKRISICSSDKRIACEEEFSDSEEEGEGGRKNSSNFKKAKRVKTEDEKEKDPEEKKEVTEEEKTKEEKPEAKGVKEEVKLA

Histone deacetylase 4, sequence (P56524 whole entry): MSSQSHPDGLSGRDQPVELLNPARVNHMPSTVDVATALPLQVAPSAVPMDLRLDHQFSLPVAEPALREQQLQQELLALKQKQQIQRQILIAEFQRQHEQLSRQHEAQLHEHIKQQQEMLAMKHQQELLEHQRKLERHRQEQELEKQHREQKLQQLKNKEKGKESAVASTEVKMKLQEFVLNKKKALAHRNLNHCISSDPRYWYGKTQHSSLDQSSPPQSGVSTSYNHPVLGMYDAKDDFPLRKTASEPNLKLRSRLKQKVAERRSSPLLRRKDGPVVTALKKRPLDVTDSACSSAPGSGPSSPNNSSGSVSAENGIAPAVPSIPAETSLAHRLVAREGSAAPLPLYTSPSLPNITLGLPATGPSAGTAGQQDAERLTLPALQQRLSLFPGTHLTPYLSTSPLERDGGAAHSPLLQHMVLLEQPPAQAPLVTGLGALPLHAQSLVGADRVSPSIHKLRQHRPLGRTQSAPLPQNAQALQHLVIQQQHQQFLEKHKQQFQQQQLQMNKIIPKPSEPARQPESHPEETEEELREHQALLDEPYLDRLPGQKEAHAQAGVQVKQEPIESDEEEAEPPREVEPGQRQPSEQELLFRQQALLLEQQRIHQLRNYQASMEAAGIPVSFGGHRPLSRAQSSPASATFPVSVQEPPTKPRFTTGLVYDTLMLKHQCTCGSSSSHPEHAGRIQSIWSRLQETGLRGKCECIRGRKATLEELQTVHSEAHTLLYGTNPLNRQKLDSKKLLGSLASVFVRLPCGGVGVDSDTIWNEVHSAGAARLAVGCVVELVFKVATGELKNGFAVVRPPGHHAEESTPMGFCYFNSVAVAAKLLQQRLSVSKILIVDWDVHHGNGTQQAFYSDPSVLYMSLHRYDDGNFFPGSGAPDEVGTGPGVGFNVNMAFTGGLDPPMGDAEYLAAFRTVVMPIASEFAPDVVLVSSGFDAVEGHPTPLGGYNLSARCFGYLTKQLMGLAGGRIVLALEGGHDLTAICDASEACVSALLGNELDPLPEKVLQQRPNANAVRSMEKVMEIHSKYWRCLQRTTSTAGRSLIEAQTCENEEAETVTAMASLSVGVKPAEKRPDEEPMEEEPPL
Histone deacetylase 2, sequence (Q92769 whole entry, the tested form may be a part): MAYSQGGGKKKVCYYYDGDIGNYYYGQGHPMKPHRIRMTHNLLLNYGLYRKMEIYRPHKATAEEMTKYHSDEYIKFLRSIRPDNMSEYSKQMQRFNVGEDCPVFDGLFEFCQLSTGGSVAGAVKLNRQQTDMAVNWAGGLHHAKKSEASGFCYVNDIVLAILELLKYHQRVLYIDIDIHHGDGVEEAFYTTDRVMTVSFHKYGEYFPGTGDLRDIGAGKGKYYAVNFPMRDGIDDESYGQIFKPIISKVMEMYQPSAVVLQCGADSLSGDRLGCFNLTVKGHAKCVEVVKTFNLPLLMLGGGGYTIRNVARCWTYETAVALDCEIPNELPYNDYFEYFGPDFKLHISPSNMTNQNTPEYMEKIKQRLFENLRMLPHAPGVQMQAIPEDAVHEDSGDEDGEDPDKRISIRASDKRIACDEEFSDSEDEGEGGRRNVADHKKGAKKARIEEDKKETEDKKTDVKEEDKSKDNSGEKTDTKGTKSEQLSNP
Histone deacetylase 3/NCoR1, sequence (O15379 whole entry, the tested form may be a part): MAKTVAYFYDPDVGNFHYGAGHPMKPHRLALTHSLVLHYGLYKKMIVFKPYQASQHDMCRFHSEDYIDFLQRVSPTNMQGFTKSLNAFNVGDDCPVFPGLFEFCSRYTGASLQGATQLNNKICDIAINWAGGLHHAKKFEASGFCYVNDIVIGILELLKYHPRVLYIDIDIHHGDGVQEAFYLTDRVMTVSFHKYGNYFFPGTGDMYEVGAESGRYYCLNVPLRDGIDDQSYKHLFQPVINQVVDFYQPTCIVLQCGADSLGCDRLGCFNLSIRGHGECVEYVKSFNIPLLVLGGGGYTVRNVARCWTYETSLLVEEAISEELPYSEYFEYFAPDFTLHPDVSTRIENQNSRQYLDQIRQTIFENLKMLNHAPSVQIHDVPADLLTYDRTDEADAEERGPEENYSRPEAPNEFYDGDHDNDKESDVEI
Histone deacetylase 3/NCoR1, sequence (O75376 whole entry, further chain, the tested form may be a part): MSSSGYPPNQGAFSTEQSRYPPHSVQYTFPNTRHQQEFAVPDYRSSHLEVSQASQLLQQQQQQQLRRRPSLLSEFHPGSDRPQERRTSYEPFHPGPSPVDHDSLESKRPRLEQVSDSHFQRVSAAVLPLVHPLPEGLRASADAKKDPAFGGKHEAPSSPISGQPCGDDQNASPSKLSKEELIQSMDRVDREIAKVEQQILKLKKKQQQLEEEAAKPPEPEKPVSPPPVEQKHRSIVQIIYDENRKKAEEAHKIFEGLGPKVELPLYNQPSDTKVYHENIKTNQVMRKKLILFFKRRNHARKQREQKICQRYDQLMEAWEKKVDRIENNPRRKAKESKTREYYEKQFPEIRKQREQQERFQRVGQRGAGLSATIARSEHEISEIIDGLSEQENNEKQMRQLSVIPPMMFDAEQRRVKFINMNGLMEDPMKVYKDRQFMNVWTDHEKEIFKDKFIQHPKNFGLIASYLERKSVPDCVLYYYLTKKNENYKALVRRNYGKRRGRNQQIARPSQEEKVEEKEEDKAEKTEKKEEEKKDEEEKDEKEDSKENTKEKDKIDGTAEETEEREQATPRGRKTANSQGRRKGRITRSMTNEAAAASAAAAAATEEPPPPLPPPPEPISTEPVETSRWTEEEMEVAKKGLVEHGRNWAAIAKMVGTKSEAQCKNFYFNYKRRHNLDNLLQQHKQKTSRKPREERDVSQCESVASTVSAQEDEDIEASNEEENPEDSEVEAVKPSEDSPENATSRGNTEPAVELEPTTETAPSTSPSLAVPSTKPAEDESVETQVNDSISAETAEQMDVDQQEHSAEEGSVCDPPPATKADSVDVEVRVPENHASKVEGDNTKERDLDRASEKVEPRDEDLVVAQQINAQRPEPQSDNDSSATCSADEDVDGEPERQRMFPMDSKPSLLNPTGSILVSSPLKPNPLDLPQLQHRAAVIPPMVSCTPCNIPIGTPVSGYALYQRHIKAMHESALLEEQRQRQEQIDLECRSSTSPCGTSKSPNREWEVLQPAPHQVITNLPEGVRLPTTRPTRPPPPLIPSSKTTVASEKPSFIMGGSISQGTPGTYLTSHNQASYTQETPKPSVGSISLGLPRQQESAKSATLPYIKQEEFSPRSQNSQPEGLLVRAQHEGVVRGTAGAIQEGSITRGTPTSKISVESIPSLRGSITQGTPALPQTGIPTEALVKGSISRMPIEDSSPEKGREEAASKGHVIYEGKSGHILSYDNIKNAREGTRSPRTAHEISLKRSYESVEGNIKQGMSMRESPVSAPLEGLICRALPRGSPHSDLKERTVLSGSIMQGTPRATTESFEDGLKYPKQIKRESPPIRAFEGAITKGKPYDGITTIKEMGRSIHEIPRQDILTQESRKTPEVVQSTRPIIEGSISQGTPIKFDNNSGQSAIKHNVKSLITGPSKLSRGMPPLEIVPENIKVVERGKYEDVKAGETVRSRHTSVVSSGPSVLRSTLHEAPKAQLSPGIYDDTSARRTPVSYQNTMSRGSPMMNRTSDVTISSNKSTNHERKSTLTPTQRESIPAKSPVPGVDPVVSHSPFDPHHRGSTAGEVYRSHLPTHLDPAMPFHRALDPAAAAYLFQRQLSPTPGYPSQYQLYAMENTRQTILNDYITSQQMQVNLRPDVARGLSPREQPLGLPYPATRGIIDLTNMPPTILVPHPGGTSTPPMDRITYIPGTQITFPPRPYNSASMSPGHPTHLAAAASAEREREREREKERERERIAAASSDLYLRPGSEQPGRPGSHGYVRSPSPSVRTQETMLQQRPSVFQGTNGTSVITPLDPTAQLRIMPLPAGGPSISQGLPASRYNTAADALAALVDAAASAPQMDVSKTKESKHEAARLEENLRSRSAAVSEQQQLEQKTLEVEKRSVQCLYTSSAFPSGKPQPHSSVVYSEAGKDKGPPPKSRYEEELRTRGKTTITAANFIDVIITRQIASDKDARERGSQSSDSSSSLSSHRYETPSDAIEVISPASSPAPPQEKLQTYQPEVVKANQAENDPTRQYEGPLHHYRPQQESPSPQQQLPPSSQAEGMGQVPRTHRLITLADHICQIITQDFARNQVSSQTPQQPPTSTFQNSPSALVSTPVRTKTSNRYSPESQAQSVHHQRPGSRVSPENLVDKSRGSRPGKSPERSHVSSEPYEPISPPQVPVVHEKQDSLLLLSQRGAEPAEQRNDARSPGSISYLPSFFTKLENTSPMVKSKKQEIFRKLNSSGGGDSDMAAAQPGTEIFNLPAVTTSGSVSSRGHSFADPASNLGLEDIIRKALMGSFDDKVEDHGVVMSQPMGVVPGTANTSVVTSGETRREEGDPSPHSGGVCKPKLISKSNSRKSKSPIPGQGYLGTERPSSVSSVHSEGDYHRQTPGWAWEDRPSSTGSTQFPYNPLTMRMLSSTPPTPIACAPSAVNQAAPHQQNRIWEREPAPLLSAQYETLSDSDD

`Nc1ccccc1NC(=O)c1ccc(Cn2cc(-c3ccc(C(=O)NCc4cccnc4)cc3)nn2)cc1` showed an Activity (HCT-116 [1]) of 22.15%, an IC50 [2] of 31 nM and an IC50 (HCT-116 [3]) of 2400 nM. The IC50 (MDA-MB-231) was 10000 nM, the IC50 (HepG2) was 4500 nM and the IC50 (Histone deacetylase 2) was 75 nM. The IC50 [4] was 1870 nM, the IC50 (Histone deacetylase 4) was > 100000 nM and the Activity (HCT-116 [5]) was 21.84%. The Activity (HCT-116 [6]) was 2.43%, the Activity (HCT-116 [7]) was 12.46% and the Activity (HCT-116 [8]) was 15.22%. The Activity (HCT-116 [9]) was 2.19%, the Activity (HCT-116 [10]) was “Active” and the Activity (HCT-116 [11]) was “inactive”. The Activity (HCT-116 [12]) was “Active”, the Activity (HCT-116 [13]) was 19% and the Activity (HCT-116 [14]) was 39%. For the same molecule, the inhibition (Homo sapiens) was “Active”, the inhibition in vivo at 25 mg/kg (HCT-116 [15]) was 69% and the half-life [16] was 1.8 h. The Cmax [17] was 745 ng/mL, the Vdss (Rattus norvegicus) was 6.229 L/kg and the CL/F [18] was 103 mL/min/kg. The IC50 (Histone deacetylase 1) was 24 nM.
